Here are results for two compounds from ChEMBL document CHEMBL1153382 (J Med Chem, 2009).

The target of test [1] is Sodium-dependent serotonin transporter (Homo sapiens, UniProt P31645). The experiment in a line: Displacement of [3H]citalopram from SERT. On the technique in general: Loss of bound radioactivity is the signal in a displacement assay; it reports binding, not function.
Test [2] has as its target T1, 5-hydroxytryptamine receptor 2B (Homo sapiens, UniProt P41595). The experiment in a line: Agonist activity at human 5HT2B receptor expressed in HEK293 cells at 10 uM assessed as calcium flux by FLIPR assay relative to serotonin. The class given is functional, cell-based. (In general: Calcium assays in cells follow changes in intracellular calcium, usually with a dye or a luminescent sensor.)

For test [3], the target named is T2, 5-hydroxytryptamine receptor 2C (Homo sapiens) (UniProt P28335).
T2 sequence (whole entry): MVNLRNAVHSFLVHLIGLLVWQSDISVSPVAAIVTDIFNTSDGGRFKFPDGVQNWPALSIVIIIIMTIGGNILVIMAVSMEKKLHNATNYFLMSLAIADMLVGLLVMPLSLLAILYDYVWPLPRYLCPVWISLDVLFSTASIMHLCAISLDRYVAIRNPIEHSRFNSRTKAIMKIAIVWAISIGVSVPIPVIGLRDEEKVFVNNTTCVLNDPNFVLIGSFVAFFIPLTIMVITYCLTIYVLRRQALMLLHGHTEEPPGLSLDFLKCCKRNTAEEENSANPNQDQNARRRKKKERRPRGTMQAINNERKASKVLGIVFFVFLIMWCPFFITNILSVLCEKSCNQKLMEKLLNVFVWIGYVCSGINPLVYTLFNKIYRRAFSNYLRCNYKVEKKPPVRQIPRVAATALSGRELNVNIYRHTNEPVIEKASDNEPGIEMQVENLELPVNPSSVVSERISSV
The test can be described thus: Agonist activity at human 5HT2C receptor expressed in HEK293 cells at 10 uM assessed as calcium flux by FLIPR assay relative to serotonin. It is filed as functional, cell-based.

Test [4] can be described thus: Selectivity ratio of Ki for human 5HT2B receptor to Ki for 5HT2C receptor.
The target of test [5] is T3, 5-hydroxytryptamine receptor 2A (Homo sapiens, UniProt P28223). The test can be described thus: Agonist activity at human 5HT2A receptor expressed in HEK293 cells assessed as calcium flux by FLIPR assay. It is filed as functional, cell-based.
The next test is filed under the species Homo sapiens. The experiment in a line: Selectivity ratio of EC50 for human 5HT2B receptor to EC50 for human 5HT2C receptor.
In test [6] the target is T1, 5-hydroxytryptamine receptor 2B. The experiment in a line: Displacement of [3H]LSD from human 5HT2B receptor.
Test [7] addresses Serotonin 2 receptors; 5-HT2a & 5-HT2c (Homo sapiens) (UniProt P28223+P28335). The experiment in a line: Selectivity ratio of EC50 for human 5HT2A receptor to EC50 for human 5HT2C receptor.
Test [8] addresses Sodium-dependent noradrenaline transporter (Homo sapiens, UniProt P23975). The experiment in a line: Displacement of [3H]nisoxetine from NET.
The target in test [9] is T3, 5-hydroxytryptamine receptor 2A. The experiment in a line: Displacement of [3H]ketanserin from human 5HT2A receptor.
Test [10] concerns the target T4, 5-hydroxytryptamine receptor 2C (Homo sapiens, UniProt P28335).
T4 sequence (P28335 whole entry): T2 sequence (whole entry)
The test can be described thus: Agonist activity at human 5HT2C receptor expressed in HEK293 cells assessed as calcium flux by FLIPR assay. The class given is functional, cell-based.

The target in test [11] is T3, 5-hydroxytryptamine receptor 2A. The test can be described thus: Agonist activity at human 5HT2A receptor expressed in HEK293 cells at 10 uM assessed as calcium flux by FLIPR assay relative to serotonin. The class given is functional, cell-based.
Test [12] has as its target T4, 5-hydroxytryptamine receptor 2C. The experiment in a line: Displacement of [3H]mesulergine from 5HT2C receptor.
The nature of test [13]: Selectivity ratio of Ki for human 5HT2A receptor to Ki for 5HT2C receptor.
For test [14], the target named is T1, 5-hydroxytryptamine receptor 2B. The experiment in a line: Agonist activity at human 5HT2B receptor expressed in HEK293 cells assessed as calcium flux by FLIPR assay. The class given is functional, cell-based.
Test [15] addresses Sodium-dependent dopamine transporter (Homo sapiens, UniProt Q01959). The experiment in a line: Displacement of [3H]WIN-35428 from DAT.
Test [16] relates to Mus musculus. The test can be described thus: Antidepressant activity in C57BL/6J mouse assessed as decrease in immobility time at 60 mg/kg, ip administered 30 mins prior to testing measured every 1 min for 6 mins by forced swim test relative to control. The class given is functional. On the set-up: scale not given: the % may be the effect or the level left. The settings on record: route intraperitoneal. An outline of the steps:
(§1)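 Male C57BL/6J mice, 9 weeks old, housed 4 per cage on a 12 h light-dark cycle. Compound given ip in 10% DMSO in saline 30 min before testing. Each mouse was placed alone in a glass cylinder holding 12 cm of water at 23 ± 1 °C. Immobility (floating posture) was scored every 1 min over a 6 min trial and compared with vehicle.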

For test [17], the system named is Mus musculus. The test can be described thus: Antidepressant activity in C57BL/6J mouse assessed as decrease in immobility time at 10 mg/kg, ip administered 30 mins prior to testing measured every 1 min for 6 mins by forced swim test relative to control. It is filed as functional. Also noted: scale not given: the % may be the effect or the level left. The conditions noted are these: route intraperitoneal. An outline of the steps:
as §1

Test [18] concerns Mus musculus. The test can be described thus: Antidepressant activity in C57BL/6J mouse assessed as decrease in immobility time at 30 mg/kg, ip administered 30 mins prior to testing measured every 1 min for 6 mins by forced swim test relative to control. The class given is functional. The conditions noted are these: route intraperitoneal. On the set-up: scale not given: the % may be the effect or the level left. The procedure, abridged: as §1

As a reminder, the Ki is the equilibrium dissociation constant of an inhibitor or competing ligand from its target. As usually defined, the Emax is the greatest response seen or fitted, relative to the assay's reference. One may read the EC50 as the concentration that produces a half-maximal response.

T1 sequence (P41595 whole entry): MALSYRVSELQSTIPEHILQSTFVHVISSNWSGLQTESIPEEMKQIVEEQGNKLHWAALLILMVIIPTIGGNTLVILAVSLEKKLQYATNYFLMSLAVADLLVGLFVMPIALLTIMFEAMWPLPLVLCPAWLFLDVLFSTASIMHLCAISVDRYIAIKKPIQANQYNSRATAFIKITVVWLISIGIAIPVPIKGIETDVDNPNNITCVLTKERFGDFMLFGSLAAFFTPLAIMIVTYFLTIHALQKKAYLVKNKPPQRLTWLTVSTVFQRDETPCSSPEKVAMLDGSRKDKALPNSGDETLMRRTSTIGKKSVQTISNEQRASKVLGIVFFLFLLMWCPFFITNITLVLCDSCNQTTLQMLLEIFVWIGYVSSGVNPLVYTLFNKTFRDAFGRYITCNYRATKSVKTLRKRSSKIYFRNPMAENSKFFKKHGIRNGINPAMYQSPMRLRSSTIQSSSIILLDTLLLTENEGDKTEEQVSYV
T3 sequence (P28223 whole entry): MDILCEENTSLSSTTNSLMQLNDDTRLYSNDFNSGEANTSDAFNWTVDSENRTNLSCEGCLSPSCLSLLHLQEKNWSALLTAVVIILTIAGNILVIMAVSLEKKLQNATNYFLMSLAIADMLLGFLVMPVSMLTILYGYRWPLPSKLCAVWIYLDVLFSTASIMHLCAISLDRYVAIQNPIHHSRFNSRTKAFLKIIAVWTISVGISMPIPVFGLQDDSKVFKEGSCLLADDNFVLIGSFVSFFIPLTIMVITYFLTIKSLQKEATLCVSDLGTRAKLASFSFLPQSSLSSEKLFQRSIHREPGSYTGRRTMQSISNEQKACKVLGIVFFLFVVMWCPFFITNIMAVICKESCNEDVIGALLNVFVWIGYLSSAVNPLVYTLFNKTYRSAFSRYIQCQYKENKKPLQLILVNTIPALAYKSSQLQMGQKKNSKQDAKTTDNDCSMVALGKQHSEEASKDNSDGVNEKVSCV
Chain of Serotonin 2 receptors; 5-HT2a & 5-HT2c (Homo sapiens) (P28223 whole entry, looked up, one chain of several): as the sequence (P28223 whole entry) above
Chain of Sodium-dependent noradrenaline transporter (P23975 whole entry): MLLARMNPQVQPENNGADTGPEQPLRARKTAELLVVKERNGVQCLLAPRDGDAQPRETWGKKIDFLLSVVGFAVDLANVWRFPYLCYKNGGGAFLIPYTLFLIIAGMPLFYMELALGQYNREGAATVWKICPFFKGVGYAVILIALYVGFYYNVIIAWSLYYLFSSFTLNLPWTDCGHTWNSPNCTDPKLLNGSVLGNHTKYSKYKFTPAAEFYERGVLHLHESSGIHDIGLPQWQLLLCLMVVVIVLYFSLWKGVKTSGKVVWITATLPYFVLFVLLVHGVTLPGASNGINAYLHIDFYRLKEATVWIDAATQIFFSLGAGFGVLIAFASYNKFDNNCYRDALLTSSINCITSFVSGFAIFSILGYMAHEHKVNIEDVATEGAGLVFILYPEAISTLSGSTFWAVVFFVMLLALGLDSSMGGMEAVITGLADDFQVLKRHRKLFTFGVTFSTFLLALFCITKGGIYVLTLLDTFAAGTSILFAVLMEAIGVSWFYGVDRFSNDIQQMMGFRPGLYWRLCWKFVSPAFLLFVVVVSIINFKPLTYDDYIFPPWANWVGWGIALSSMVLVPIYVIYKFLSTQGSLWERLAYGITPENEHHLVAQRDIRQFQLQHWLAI
Chain of Sodium-dependent serotonin transporter (P31645 whole entry): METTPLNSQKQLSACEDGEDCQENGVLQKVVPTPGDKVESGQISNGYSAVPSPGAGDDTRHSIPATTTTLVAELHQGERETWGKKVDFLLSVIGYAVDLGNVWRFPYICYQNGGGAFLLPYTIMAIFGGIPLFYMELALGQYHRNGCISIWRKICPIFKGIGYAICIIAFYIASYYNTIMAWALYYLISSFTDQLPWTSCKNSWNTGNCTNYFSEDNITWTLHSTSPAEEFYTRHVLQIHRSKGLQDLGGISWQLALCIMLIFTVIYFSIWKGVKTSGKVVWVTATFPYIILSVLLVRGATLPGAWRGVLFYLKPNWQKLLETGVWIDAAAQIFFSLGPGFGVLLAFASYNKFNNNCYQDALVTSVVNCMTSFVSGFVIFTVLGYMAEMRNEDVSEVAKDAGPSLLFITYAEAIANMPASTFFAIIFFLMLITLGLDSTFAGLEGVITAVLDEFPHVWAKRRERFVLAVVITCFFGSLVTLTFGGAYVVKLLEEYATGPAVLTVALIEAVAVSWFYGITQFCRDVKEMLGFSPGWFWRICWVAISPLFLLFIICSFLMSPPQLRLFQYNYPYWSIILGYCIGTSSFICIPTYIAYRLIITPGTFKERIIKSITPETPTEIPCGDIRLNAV
Chain of Sodium-dependent dopamine transporter (Q01959 whole entry): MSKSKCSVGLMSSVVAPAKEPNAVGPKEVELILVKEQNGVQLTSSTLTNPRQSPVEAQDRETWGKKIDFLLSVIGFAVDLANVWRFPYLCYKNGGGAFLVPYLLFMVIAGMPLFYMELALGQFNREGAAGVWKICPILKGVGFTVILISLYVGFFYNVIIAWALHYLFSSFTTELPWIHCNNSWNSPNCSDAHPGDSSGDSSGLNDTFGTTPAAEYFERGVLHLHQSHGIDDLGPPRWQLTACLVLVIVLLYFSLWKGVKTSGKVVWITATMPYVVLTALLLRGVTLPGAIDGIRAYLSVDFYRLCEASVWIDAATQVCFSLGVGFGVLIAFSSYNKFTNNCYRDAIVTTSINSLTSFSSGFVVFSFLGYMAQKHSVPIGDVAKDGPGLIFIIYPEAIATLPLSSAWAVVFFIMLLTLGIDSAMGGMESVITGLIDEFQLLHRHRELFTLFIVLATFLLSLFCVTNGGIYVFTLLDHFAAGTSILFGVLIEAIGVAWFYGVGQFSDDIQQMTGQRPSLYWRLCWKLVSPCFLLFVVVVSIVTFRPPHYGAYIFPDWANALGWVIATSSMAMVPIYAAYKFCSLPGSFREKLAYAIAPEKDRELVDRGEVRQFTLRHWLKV

Consider `NC[C@H]1C[C@@H]1c1ccccc1Br`, for which the Ki in test [1] was determined as 3820 nM; in [6], 16 nM; in [8], 3400 nM; in test [9], 246 nM; in test [12] it was 66 nM; in test [15], 2110 nM. Besides, the Emax in [2] was determined as 102%; in test [3] it was 116%; in [11] it was 76%. Further, the results for the Ratio Ki in test [4] and in test [13] were 0.24 and 3.7, respectively. The EC50 stood at 67 nM in test [5], 0.78 nM in test [10] and 13 nM in test [14]. Besides, the Ratio EC50 in the test listed under Homo sapiens stood at 17; in test [7], 86.
With `Cc1cccc([C@H]2C[C@@H]2CN)c1.Cl` (relative stereo), the Activity in the test on Mus musculus [16] is reported as 38%; in the test on Mus musculus [17], 28%; with Mus musculus [18], 38%. Moreover, the Emax was 93% in [2], 95% in test [3] and 86% in test [11]. Further, the Ratio Ki in test [4] was found to be 0.32; in test [13], 6.9. Further, the Ratio EC50 in the test listed under Homo sapiens stood at 14; in test [7], 123.
